ChEMBL document CHEMBL1158102, “Biologically active triterpenoid saponins from Acanthopanax senticosus” (J Nat Prod, 2006)
Calls of active or inactive are those of the source. The rule behind the calls is not given here.

molecular target: T1, Pancreatic triacylglycerol lipase (Homo sapiens) (UniProt P16233); experiment: Inhibition of pancreatic lipase assessed as umoles of oleic acic released per millimiter of triolein per hour at 1 mg/mL
T1 sequence (whole entry): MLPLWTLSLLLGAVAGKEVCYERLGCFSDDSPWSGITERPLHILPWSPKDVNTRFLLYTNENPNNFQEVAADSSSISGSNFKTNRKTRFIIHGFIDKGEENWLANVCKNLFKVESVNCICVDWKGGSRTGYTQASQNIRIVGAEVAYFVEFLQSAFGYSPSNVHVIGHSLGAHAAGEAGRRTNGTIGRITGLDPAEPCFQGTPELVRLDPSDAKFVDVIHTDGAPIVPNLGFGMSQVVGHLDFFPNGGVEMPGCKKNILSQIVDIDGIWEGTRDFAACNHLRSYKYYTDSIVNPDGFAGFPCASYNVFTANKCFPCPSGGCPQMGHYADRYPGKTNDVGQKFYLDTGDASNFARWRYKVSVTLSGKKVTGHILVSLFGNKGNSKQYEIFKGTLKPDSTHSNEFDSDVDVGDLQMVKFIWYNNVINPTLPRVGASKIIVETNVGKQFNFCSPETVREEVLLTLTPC
How it was run: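 Lipase activity measured as rate of oleic acid release from triolein. Substrate: sonicated triolein, phosphatidylcholine and taurocholic acid in 0.1 M TES buffer pH 7.0 with 0.1 M NaCl. Incubated with pancreatic lipase (10 units) and sample for 30 min at 37 °C. Free fatty acids extracted, converted to copper salts, reacted with bathocuproine, absorbance read at 480 nm. Means ± SEM of three experiments.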

Structure (SMILES)	inhibition [%]	Activity
C=C1CC[C@]2(C(=O)O[C@@H]3O[C@H](CO[C@@H]4O[C@H](CO)[C@@H](O[C@@H]5O[C@@H](C)[C@H](O)[C@@H](O)[C@H]5O)[C@H](O)[C@H]4O)[C@@H](O)[C@H](O)[C@H]3O)CC[C@]3(C)C(=CC[C@H]4[C@H]3CC[C@H]3C(C)(C)[C@@H](O[C@@H]5OC[C@H](O)[C@H](O)[C@H]5O)CC[C@]43C)[C@@H]2C1	46.5	–
C=C(C)[C@@H]1CC[C@]2(C(=O)O[C@@H]3O[C@H](CO[C@@H]4O[C@H](CO)[C@@H](O[C@@H]5O[C@@H](C)[C@H](O)[C@@H](O)[C@H]5O)[C@H](O)[C@H]4O)[C@@H](O)[C@H](O)[C@H]3O)CC[C@]3(C)[C@H](C[C@H]4OC(=O)C[C@@H](O)[C@]5(C)[C@@H]4[C@@]3(C)CC[C@H]5C(=C)C)[C@@H]12	56.1	–
CC(=O)OC[C@H]1O[C@@H](OC[C@H]2O[C@@H](OC(=O)[C@]34CCC(C)(C)C[C@H]3C3=CC[C@H]5[C@@H](CC[C@H]6C(C)(C)[C@@H](O[C@@H]7OC[C@H](O)[C@H](O)[C@H]7O[C@@H]7O[C@H](CO)[C@@H](O)[C@H](O)[C@H]7O)CC[C@]56C)[C@]3(C)CC4)[C@H](O)[C@@H](O)[C@@H]2O)[C@H](O)[C@@H](O)[C@@H]1O[C@@H]1O[C@@H](C)[C@H](O)[C@@H](O)[C@H]1O	–	inactive
C[C@@H]1O[C@@H](O[C@H]2[C@H](O[C@H]3CC[C@]4(C)[C@H]5CC=C6[C@@H]7C[C@](C)(CO)CC[C@]7(C(=O)O)CC[C@@]6(C)[C@@H]5CC[C@H]4C3(C)C)OC[C@H](O)[C@@H]2O)[C@H](O)[C@H](O)[C@H]1O	33	–
C[C@@H]1O[C@@H](O[C@H]2[C@H](O)[C@@H](O)[C@H](OC[C@H]3O[C@@H](OC(=O)[C@]45CCC(C)(C)C[C@H]4C4=CC[C@@H]6[C@@]7(C)CC[C@H](O[C@@H]8OC[C@H](O)[C@H](O)[C@H]8O)C(C)(C)[C@@H]7CC[C@@]6(C)[C@]4(C)CC5)[C@H](O)[C@@H](O)[C@@H]3O)O[C@@H]2CO)[C@H](O)[C@H](O)[C@H]1O	–	inactive
C[C@@H]1O[C@@H](O[C@H]2[C@H](O[C@H]3CC[C@]4(C)[C@H]5CC=C6[C@@H]7C[C@](C)(C(=O)O)CC[C@]7(C(=O)O)CC[C@@]6(C)[C@@H]5CC[C@H]4C3(C)C)OC[C@H](O)[C@@H]2O)[C@H](O)[C@H](O)[C@H]1O	44.9	–
C[C@@H]1O[C@@H](O[C@H]2[C@H](O[C@H]3CC[C@]4(C)[C@H]5CC=C6[C@@H]7CC(C)(C)CC[C@]7(C(=O)O[C@@H]7O[C@H](CO[C@@H]8O[C@H](CO)[C@@H](O[C@@H]9O[C@@H](C)[C@H](O)[C@@H](O)[C@H]9O)[C@H](O)[C@H]8O)[C@@H](O)[C@H](O)[C@H]7O)CC[C@@]6(C)[C@]5(C)CC[C@H]4C3(C)C)OC[C@H](O)[C@@H]2O)[C@H](O)[C@H](O)[C@H]1O	–	inactive

The next lines start with the values.

inhibition [%]	Activity	Structure (SMILES)
-46.7	–	C=C1CC[C@]2(C(=O)O[C@@H]3O[C@H](CO[C@@H]4O[C@H](COC(C)=O)[C@@H](O[C@@H]5O[C@@H](C)[C@H](O)[C@@H](O)[C@H]5O)[C@H](O)[C@H]4O)[C@@H](O)[C@H](O)[C@H]3O)CC[C@]3(C)C(=CC[C@H]4[C@H]3CC[C@H]3C(C)(C)[C@@H](O[C@@H]5OC[C@H](O)[C@H](O)[C@H]5O)CC[C@]43C)[C@@H]2C1
–	inactive	C=C1CC[C@]2(C(=O)O[C@@H]3O[C@H](CO[C@@H]4O[C@H](CO)[C@@H](O[C@@H]5O[C@@H](C)[C@H](O)[C@@H](O)[C@H]5O)[C@H](O)[C@H]4O)[C@@H](O)[C@H](O)[C@H]3O)CC[C@]3(C)C(=CC[C@H]4[C@H]3CC[C@H]3C(C)(C)[C@@H](O[C@@H]5OC[C@H](O)[C@H](O)[C@H]5O[C@@H]5O[C@H](CO)[C@@H](O)[C@H](O)[C@H]5O)CC[C@]43C)[C@@H]2C1
–	inactive	C=C1CC[C@]2(C(=O)O[C@@H]3O[C@H](CO[C@@H]4O[C@H](CO)[C@@H](O[C@@H]5O[C@@H](C)[C@H](O)[C@@H](O)[C@H]5O)[C@H](O)[C@H]4O)[C@@H](O)[C@H](O)[C@H]3O)CC[C@]3(C)C(=CC[C@H]4[C@H]3CC[C@H]3C(C)(C)[C@@H](O[C@@H]5OC[C@H](O)[C@H](O)[C@H]5O[C@@H]5O[C@@H](C)[C@H](O)[C@@H](O)[C@H]5O)CC[C@]43C)[C@@H]2C1
38.3	–	C[C@@H]1O[C@@H](O[C@H]2[C@H](O[C@H]3CC[C@]4(C)[C@H]5CC=C6[C@@H]7CC(C)(C)CC[C@]7(C(=O)O[C@@H]7O[C@H](CO[C@@H]8O[C@H](CO)[C@@H](O[C@@H]9O[C@@H](C)[C@H](O)[C@@H](O)[C@H]9O)[C@H](O)[C@H]8O)[C@@H](O)[C@H](O)[C@H]7O)[C@H](O)C[C@@]6(C)[C@@H]5CC[C@H]4C3(C)C)OC[C@H](O)[C@@H]2O)[C@H](O)[C@H](O)[C@H]1O
44.6	–	C=C(C)[C@@H]1CC[C@]2(C(=O)O[C@@H]3O[C@H](CO[C@@H]4O[C@H](CO)[C@@H](O[C@@H]5O[C@@H](C)[C@H](O)[C@@H](O)[C@H]5O)[C@H](O)[C@H]4O)[C@@H](O)[C@H](O)[C@H]3O)CC[C@]3(C)[C@H](CC[C@@H]4[C@@](C)(CCC(=O)O)[C@H](C(=C)C)CC[C@]43C)[C@@H]12
–	inactive	C=C1CC[C@]2(C(=O)O[C@@H]3O[C@H](CO[C@@H]4O[C@H](COC(C)=O)[C@@H](O[C@@H]5O[C@@H](C)[C@H](O)[C@@H](O)[C@H]5O)[C@H](O)[C@H]4O)[C@@H](O)[C@H](O)[C@H]3O)CC[C@]3(C)C(=CC[C@H]4[C@H]3CC[C@H]3C(C)(C)[C@@H](O[C@@H]5OC[C@H](O)[C@H](O)[C@H]5O[C@@H]5O[C@H](CO)[C@@H](O)[C@H](O)[C@H]5O)CC[C@]43C)[C@@H]2C1
–	inactive	CC(=O)OC[C@H]1O[C@@H](OC[C@H]2O[C@@H](OC(=O)[C@]34CCC(C)(C)C[C@H]3C3=CC[C@H]5[C@@H](CC[C@H]6C(C)(C)[C@@H](O[C@@H]7OC[C@H](O)[C@H](O)[C@H]7O[C@@H]7O[C@@H](C)[C@H](O)[C@@H](O)[C@H]7O)CC[C@]56C)[C@]3(C)CC4)[C@H](O)[C@@H](O)[C@@H]2O)[C@H](O)[C@@H](O)[C@@H]1O[C@@H]1O[C@@H](C)[C@H](O)[C@@H](O)[C@H]1O
-80.5	–	C=C1CC[C@]2(C(=O)O[C@@H]3O[C@H](CO[C@@H]4O[C@H](COC(C)=O)[C@@H](O[C@@H]5O[C@@H](C)[C@H](O)[C@@H](O)[C@H]5O)[C@H](O)[C@H]4O)[C@@H](O)[C@H](O)[C@H]3O)CC[C@]3(C)C(=CC[C@H]4[C@H]3CC[C@H]3C(C)(C)[C@@H](O[C@@H]5OC[C@H](O)[C@H](O)[C@H]5O[C@@H]5O[C@@H](C)[C@H](O)[C@@H](O)[C@H]5O)CC[C@]43C)[C@@H]2C1
